Assay outcomes: PubChem BioAssay, The Scripps Research Institute Molecular Screening Center
In the library only some 1.2% were active in any assay of this set; here they are far more common.
proCasp3 act = activators of human procaspase-3 D3A mutant, primary screen, biochemical, absorbance, PC-3 D3A mutant, single concentration. recombinant procaspase-3 D3A, Ac-DEVD-pNA absorbance 405 nm. activation, % at 8.5 µM. hit rate 0.11% among 330,000. AID 463141, 2010;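 active means activation above the mean of all tested compounds plus 3 SD, cut at about 21% in these data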;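 further: 0% = DMSO alone and 100% = DMSO wells spiked with extra 5 µM PC-3 D3A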
Target sequence (P42574 whole entry D9A/D28A/D175A): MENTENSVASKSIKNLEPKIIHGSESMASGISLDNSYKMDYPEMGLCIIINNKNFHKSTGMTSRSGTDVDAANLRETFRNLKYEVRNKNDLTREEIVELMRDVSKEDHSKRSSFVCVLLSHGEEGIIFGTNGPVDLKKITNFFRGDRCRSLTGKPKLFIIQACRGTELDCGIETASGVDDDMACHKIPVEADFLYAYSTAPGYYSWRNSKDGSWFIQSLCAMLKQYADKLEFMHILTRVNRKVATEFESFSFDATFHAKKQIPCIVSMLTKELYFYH
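Assay system: Autoprocessing-dead procaspase-3 D3A mutant enzyme; also added: Ac-DEVD-pNA; doses: one concentration, 8.5 µM nominal, 0.8% DMSO; times: 1 h compound preincubation, 2 h substrate hydrolysis at 25 °C; technique: 405 nm absorbance of p-nitroaniline, reads at 0 and 120 min; measure: % activation between DMSO and enzyme-spiked controls; repeats: single replicate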
proCasp7 act = procaspase-7 activators, primary screen, counter-screen for procaspase-3 activator project, biochemical, absorbance, HTS, human; Caspase-7 (Homo sapiens), P55210; recombinant procaspase-7, Ac-DEVD-pNA absorbance 405 nm; D23A/D198A/D206A triple mutant, cannot self-cleave; scale: DMSO 0, 5 µM enzyme 100; activation, % at 8.5 µM; hit rate 0.093% among 330,000; AID 463210, 2010;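 active means percent activation above the screen-wide mean plus 3 SD, cut at about 25% in these data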
Target sequence (P55210 whole entry D23A/D198A/D206A): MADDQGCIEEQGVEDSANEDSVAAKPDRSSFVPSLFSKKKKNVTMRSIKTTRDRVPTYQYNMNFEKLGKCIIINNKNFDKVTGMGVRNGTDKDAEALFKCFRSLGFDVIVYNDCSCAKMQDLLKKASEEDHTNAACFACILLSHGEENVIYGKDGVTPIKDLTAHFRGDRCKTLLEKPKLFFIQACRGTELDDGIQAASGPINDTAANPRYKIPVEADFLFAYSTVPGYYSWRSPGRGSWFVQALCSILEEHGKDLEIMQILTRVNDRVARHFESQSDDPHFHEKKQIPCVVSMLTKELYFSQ
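Assay system: Uncleavable procaspase-7 mutant enzyme; Input: 2 µM procaspase-7 mutant as dispensed; Also added: DEVD-pNA substrate; Medium: Zinc-free HEPES pH 7.4 with 300 mM NaCl, 0.01% Triton X-100; Timing: 1 h compound preincubation, 2 h substrate cleavage, 25 °C; Measured by: Epi-absorbance of released pNA at 405 nm, two timepoints.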
MsrA inh = bovine MsrA enzyme inhibitors, primary screen, biochemical, absorbance, HTS; Methionine sulfoxide reductase A (Bos taurus); purified bovine MsrA, absorbance read-out; inhibition, % at 15.5 µM; hit rate 0.75% among 360,000; AID 651718, 2012; in the data active means inhibition above about 4.5%;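 further: 0% = vehicle wells with enzyme and 100% = reference inhibitor wells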
MsrA act = bovine MsrA enzyme activators, primary screen, biochemical, absorbance, HTS | Methionine sulfoxide reductase A (Bos taurus) | purified bovine MsrA, absorbance read-out | activation, % at 10.6 µM | hit rate 0.3% among 360,000 | AID 602163, 2012; in the data active means activation above about 7.5%;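 further: 0% = vehicle and 100% = reference activator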
Active calls of the source: *; / = not tested or not shown.

SMILES	proCasp3 act	proCasp7 act	MsrA inh	MsrA act
CC(C)[C@H](NC(=O)c1ccc(Cl)c(Cl)c1)C(=O)N1CCC[C@H]1C(=O)NCCc1ccccc1Cl	/	/	-0.2	/
COc1ccc(CNc2oc(-c3cccc4ccccc34)nc2C#N)cc1	11.5	14.6	-0.7	-0.4
O=C(O)C(CO)N=Cc1c(O)c2ccccc2oc1=O (stereo not given)	-3.6	-6.1	4.6*	-9.2
CCC(Oc1ccc(C)c(C)c1)C(=O)N1CCCN(C)CC1 (stereo not given)	1.0	1.0	-0.5	-1.1
NCCCC(C(=O)O)N(C(=O)OCc1ccccc1)C(=O)OCc1ccccc1 (stereo not given)	/	/	-0.7	/
CC(C(=O)NCCN1C(=O)S/C(=C\c2cccnc2)C1=O)N1C(=O)c2ccccc2C1=O (stereo not given)	-1.6	-13.4	4.6*	-11.1
O=c1cnnc(N/N=C/c2cccs2)[nH]1	4.3	6.1	4.6*	-4.4
CN(C)CCNC(=O)c1cccc(-c2cnc3c(NC=O)cc(-c4ccc(F)cc4)cn23)c1	/	/	0.5	-1.6
O=C(Cc1cccc2ccccc12)Nc1ccc(-c2cc3ccccc3oc2=O)cc1	-5.2	-87.2	5.3*	-2.2
Clc1ccc(C2Nc3ccccc3-n3cccc32)cc1 (stereo not given)	-1.8	27.7*	0.9	-6.6
CCOc1cc(/C=C2/N=C(c3ccc4c(c3)OCO4)OC2=O)ccc1OC(C)=O	-2.6	4.8	0.9	-2.7
CSc1nc2nccc(/C=C\c3ccccc3)n2n1	-4.2	-3.7	4.9*	-2.8
Cc1cc(C)c(S(=O)(=O)c2ccc(Cl)cc2)c(=O)[nH]1	-1.5	9.0	3.0	-1.7
Oc1[nH]c2ccccc2c1C1=NCCCCC1	3.9	1.0	4.6*	-4.5
COC(=O)C1=C(C)N(Cc2ccccc2C(F)(F)F)C(=NCc2ccc(OC)cc2)NC1c1ccc(F)cc1 (stereo not given)	/	/	-1.9	/
CCOC(=O)C(N)CSC1CC(=O)N(c2ccc(C(=O)OC)cc2)C1=O (stereo not given)	-15.2	-13.4	-0.3	11.4*
CC1CCCN(c2cccc3c2S(=O)(=O)N(Cc2cccc(F)c2)[C@@H](C)[C@H](c2ccccc2)O3)C1 (stereo not given in full)	/	/	1.1	/
CC(=O)Nc1ccc(S(=O)(=O)Nc2nc3ccccc3nc2N2CCCC2)cc1	2.3	3.3	1.2	-2.8
CN1CCc2cc3c(c4c2[C@H]1[C@H](O)c1ccccc1-4)OCO3	-1.9	-16.5	-0.2	36.8*
CN(C)c1ccc(/C=N/NS(=O)(=O)c2ccc(Br)cc2)cc1	-1.2	3.1	2.2	-10.3
Cc1c(OCc2nn[nH]n2)ccc2c(-c3ccccc3)cc(=O)oc12	5.8	10.3	2.2	-2.4
COc1ccc(/C=C/c2nc3ccccc3n2C)cc1	-1.8	-5.3	5.5*	-14.2
CN(C)CCCNc1nc(-c2ccc(Cl)cc2)nc2ccccc12	9.4	4.7	6.0*	-2.5
COc1ccccc1/C=C/C=N/NC(=O)c1ccccn1	-12.9	4.5	4.6*	-6.4
O=S1(=O)CCSC[C@@H](CN2CCN(c3ccccc3)CC2)N1	/	/	-1.2	/
SMILES	proCasp3 act	proCasp7 act	MsrA inh	MsrA act
CN(C)/C=N/c1ncc(C(=O)c2ccc3ccccc3c2)s1	-0.6	-8.4	4.6*	-6.1
CN1C(=O)[C@@]2(C3=C(CCCC3=O)OC3=C2C(=O)CC(C)(C)C3)c2ccccc21	/	/	-0.2	/
Cc1cc(=O)oc2cc(OCC(=O)NCC3CCC(C(=O)O)CC3)ccc12 (stereo not given)	7.7	-7.2	1.3	-1.1
O=C1c2ccccc2C2Cc3nnccc3CN12 (stereo not given)	/	/	0.9	/
Nc1ccn([C@@H]2O[C@H](C(=O)N[C@H](Cc3ccccc3)C(=O)NCC(F)(F)F)[C@@H](O)[C@H]2O)c(=O)n1	/	/	0.2	/
COc1ccc([C@H]2CC(=O)C=C(/C=C/c3ccccc3)C2)cc1OC	12.7	6.2	4.6*	-0.2
CCCC#C/C(CCC)=C1\c2ccccc2C(=O)N1c1ccccc1	/	/	0.0	/
CN(C)c1ccc(C(=O)C(=O)c2ccccc2)cc1	-6.8	8.3	4.6*	-5.1
Cc1ccc(S(=O)(=O)Nc2ccc3c(c2)C(=O)c2ccccc2-3)cc1	/	/	-0.5	-2.6
O=C(Nc1cccnc1)c1ccc([N+](=O)[O-])s1	9.2	-3.5	1.9	13.4*
CCCCS(=O)(=O)N1CCCc2nc(-c3ccc(F)cc3)ccc21	/	/	-0.2	/
CCc1ccc2[nH]c(=O)c(CN(Cc3ccc(F)cc3)C(c3nnnn3CCN3CCOCC3)C(C)C)cc2c1 (stereo not given)	-3.9	0.6	/	8.6*
CCn1c(/C=C/N(C(C)=O)c2ccccc2)[n+](CCCS(=O)(=O)[O-])c2cc(Cl)c(Cl)cc21	9.2	-8.0	4.6*	-5.8
O=C(/C=C/c1cccs1)NC(=S)NNC(=O)c1ccccc1O	-6.4	-1.3	6.9*	-7.1
C[C@@H]1CN(c2ccc(N3CCN(C(=O)OC(C)(C)C)C[C@@H]3C)cc2C#N)C[C@H](C)O1	/	/	1.0	/
Cc1ccsc1/C=N/NC(=O)c1c[nH]c2ccccc12	-0.1	-3.1	5.1*	-4.4
Cc1cc(=O)[nH]c(N/N=C/c2cccs2)n1	9.0	-0.7	0.5	-3.1
Cc1nn(-c2ccccc2)c(N2CCCC2)c1/C=N/NC(=O)c1cc(-c2ccccc2)nc2ccccc12	10.8	-8.8	4.6*	-4.7
Cc1noc(C)c1S(=O)(=O)N1CCCc2nc(-c3ccc(F)cc3)ccc21	/	/	0.2	/
CCn1c(/C=C/Nc2ccccc2)[n+](CC)c2cc(Cl)c(Cl)cc21	0.0	5.6	0.1	-3.6
O=C(N/N=C/c1ccc2c(c1)OCO2)c1ccc(NC(=O)c2ccccc2Cl)cc1	1.3	2.3	5.2*	-13.1
Cc1c(C)c2c(OCC(=O)NCC(=O)NCC(=O)O)cc3c(c2oc1=O)CCC(C)(C)O3	2.5	-4.3	4.5*	-4.4
Cc1cc(C(=O)N/N=C/c2cc(N=Nc3ccccc3)ccc2O)n[nH]1	18.2	26.4*	/	-0.5
COc1ccc(/C=N/NC(=S)NC2CCS(=O)(=O)C2)cc1OC (stereo not given)	-1.1	-5.7	6.0*	-5.7
CC1Cc2cc(/C=C3/SC(N4CCC(C(N)=O)CC4)=NC3=O)ccc2O1 (stereo not given)	-14.5	2.8	4.6*	-2.7
Cc1ccc(C(=O)Nc2ccc([N+](=O)[O-])cn2)o1	2.4	0.4	4.6*	-2.9
Cc1cccc(Nc2nc(-c3ccccc3)c(C(=O)Nc3cccnc3)s2)c1	-13.3	5.9	2.0	-3.7
COc1cccc(CN(C)C(=O)[C@H]2O[C@@H](n3cnc4c(=O)[nH]c(N)nc43)[C@H](O)[C@@H]2O)c1	/	/	-0.6	/
CCCCc1c(-c2ccccc2OC)ncn1Cc1ccc(C)cc1	/	/	0.2	/
Nc1nnc(CC(=O)N/N=C/c2ccc(-c3ccc(F)cc3)o2)s1	-3.0	-2.8	6.1*	-3.5
